Data taken from ChEMBL document CHEMBL1144934, “Efficacious and orally bioavailable thrombin inhibitors based on a 2,5-thienylamidine at the P1 position: discovery of N-carboxymethyl-d-diphenylalanyl-l-prolyl[(5-amidino-2-thienyl)methyl]amide” (J Med Chem, 2003).

Experiments:
Prothrombin = Prothrombin (Homo sapiens, UniProt P00734); test: In vitro inhibition constant (Ki) against human thrombin
[1] = Area under curve (AUC) was measured after oral dosing at 30 mg/kg in rat; type: ADME, organism-based; design: dose 30 mg/kg, route oral; conditions: in vivo
[2] = Maximal plasma concentration in rats after 30 mg/kg oral dose; type: ADME, organism-based; design: dose 30 mg/kg, route oral; conditions: rat
[3] = Clearance value was determined after intravenous dosing at 10 mg/kg in rat; type: ADME, organism-based; design: dose 10 mg/kg, route intravenous; conditions: in vivo
Summary of the method: (§1)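 Male Sprague–Dawley rats (250–300 g), femoral artery and vein cannulated under light ether anesthesia; after recovery, 10 mg/kg given via femoral vein. Arterial blood sampled at 0, 1, 5, 15, 30, 60, 90, 120, 180, 240 min, collected into heparinized tubes, deproteinized with 2 volumes methanol, centrifuged; supernatant analyzed by HPLC (0.1% TFA/acetonitrile 81:19).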

[4] = Bioavailability in rat; type: ADME, organism-based; conditions: in vivo
Rattus norvegicus [5] = test: In vivo inhibition of thrombus formation in thromboplastin-induced deep vein thrombosis (DVT) rat model after iv bolus dosing at 1 mg/kg; type: functional
[6] = Steady state volume of distribution (Vdss) was determined after intravenous dosing at 10 mg/kg in rat; type: ADME, organism-based; design: dose 10 mg/kg, route intravenous; conditions: in vivo, read-out: Vdss; summary of the method: as §1
[7] = Area under curve (AUC) was determined after intravenous dosing at 10 mg/kg in rat; type: ADME, organism-based; design: dose 10 mg/kg, route intravenous; conditions: in vivo; summary of the method: as §1
[8] = Half life of compound was determined after intravenous dosing at 10 mg/kg in rat; type: ADME, organism-based; design: dose 10 mg/kg, route intravenous; conditions: in vivo; summary of the method: as §1
Rattus norvegicus [9] = test: Ex vivo activated clotting time was measured in rat plasma at 1 mg/kg; type: functional
[10] = In vitro metabolic stability was determined using liver S9 fraction from human at initial concentration of 20 uM; type: ADME; conditions: liver S9 fraction, read-out: Recovery
Summary of the method: (§2)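 Liver S9 (9000g supernatant of homogenate in Tris-acetate pH 7.4, KCl, EDTA) from rat, dog, monkey (pooled, n = 2) or human (n = 2); 20 µM final compound with NADPH generating system and S9 6.72 mg/mL in 100 mM phosphate pH 7.4, 37 °C. Samples methanol-deproteinized, HPLC; recovery after 30 min reported; no-NADPH control.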

[11] = In vitro metabolic stability was determined using liver S9 fraction from monkey at initial concentration of 20 uM; type: ADME, subcellular; conditions: simiiformes, read-out: Recovery; summary of the method: as §2
[12] = In vitro metabolic stability was determined using liver S9 fraction from rat at initial concentration of 20 uM; type: ADME; conditions: read-out: Recovery; summary of the method: as §2
Rattus norvegicus [13] = species on record: Rattus norvegicus; test: Ex vivo concentration of inhibitor to double the activated clotting time was measured in rat plasma; type: functional
Rattus norvegicus [14] = species on record: Rattus norvegicus; test: In vitro concentration of inhibitor to double the activated partial thromboplastin time was evaluated in rat; type: functional
[15] = In vitro metabolic stability was determined using liver S9 fraction from dog at initial concentration of 20 uM; type: ADME, Canis lupus familiaris; conditions: read-out: Recovery; summary of the method: as §2

Row | Compound | Ki (Prothrombin) [nM] | AUC [1] [ng·h/mL] | Cmax [2] [ng/mL] | clearance [3] [mL/min/kg] | bioavailability [4] [%] | inhibition in vivo at 1 mg/kg (Rattus norvegicus [5]) [%] | Vd [6] [L/kg] | AUC [7] [ng·h/mL] | half-life [8] [min] | ACT (Rattus norvegicus [9]) | remaining at 20 µM [10] [%] | remaining at 20 µM [11] [%] | remaining at 20 µM [12] [%] | Concentration to double activated clotting time (Rattus norvegicus [13]) [µM] | APTT (Homo sapiens) [µM] | APTT (Rattus norvegicus [14]) [µM] | remaining at 20 µM [15] [%]
1 | COC(=O)N[C@@H](C(=O)N1CCC[C@H]1C(=O)NCc1ccc(C(=N)N)nc1)C(c1ccccc1)c1ccccc1 | 0.017 | 26100 | 14000 | 2.1 | 11 | 100 | 0.139 | 80400 | 81 | 6 |  |  |  |  |  |  | 
2 | N=C(N)c1ccc(CNC(=O)[C@@H]2CCCN2C(=O)[C@H](NS(N)(=O)=O)C(c2ccccc2)c2ccccc2)cc1 |  | 4530 | 2800 | 8.6 | 8 | 100 | 0.297 | 19700 | 45 | 11 | 92 | 87 | 90 | 1.23 | 0.14 | 1.24 | 93
3 | COC(=O)N[C@@H](C(=O)N1CCC[C@H]1C(=O)NCc1csc(C(=N)N)c1)C(c1ccccc1)c1ccccc1 | 0.6 |  | 8600 | 1.7 | 7 | 98 | 0.23 | 102000 | 45 | 3.7 | 13 | < 10 | 49 | 6.86 | 0.37 | 5.2 | 83
4 | COC(=O)N[C@@H](C(=O)N1CCC[C@H]1C(=O)NCc1ccc(C(=N)N)s1)C(c1ccccc1)c1ccccc1 | 0.015 | 7100 | 4100 | 5.4 | 8 | 93 | 0.152 | 31200 | 53 | 5.2 | 38 | < 10 | 60 | 3.75 | 0.34 | 2.85 | 91
5 | COC(=O)N[C@@H](C(=O)N1CCC[C@H]1C(=O)NCc1ccc(C(=N)N)cc1)C(c1ccccc1)c1ccccc1 |  | 9900 | 4000 | 3 | 6 | 100 | 0.174 | 56800 | 69 | 6.8 | 86 | 39 | 80 |  |  |  | 65
6 | N=C(N)c1ccc(CNC(=O)[C@@H]2CCCN2C(=O)[C@H](NS(N)(=O)=O)C(c2ccccc2)c2ccccc2)o1 | 0.43 | 2270 | 1000 |  |  |  |  |  |  |  |  |  |  |  |  |  | 
7 | CC1CNc2c(cccc2S(=O)(=O)N[C@@H](CCCNC(=N)N)C(=O)N2CC[C@@H](C)C[C@@H]2C(=O)O)C1 (stereo not given in full) [ARGATROBAN] |  |  |  |  |  | 82 |  |  |  | 1.9 |  |  |  | 1.97 | 0.57 | 2.5 | 
8 | CN(C(=O)C(NS(=O)(=O)c1ccc2ccccc2c1)c1ccc(C(=N)NN)cc1)C1CCCC1 (stereo not given) | 0.4 |  |  |  |  |  |  |  |  |  |  |  |  |  |  |  | 
9 | N=C(N)c1ccc(CNC(=O)[C@@H]2CCCN2C(=O)[C@H](NS(N)(=O)=O)C(c2ccccc2)c2ccccc2)s1 |  | 4700 |  | 11.6 | 11 | 100 | 0.31 | 14400 | 34 |  | 86 | 81 | 84 | 2.09 | 0.19 | 1.5 | 96

More lines, main results first:

Row | Ki (Prothrombin) [nM] | AUC [1] [ng·h/mL] | Cmax [2] [ng/mL] | Compound | clearance [3] [mL/min/kg] | bioavailability [4] [%] | inhibition in vivo at 1 mg/kg (Rattus norvegicus [5]) [%] | Vd [6] [L/kg] | AUC [7] [ng·h/mL] | half-life [8] [min] | ACT (Rattus norvegicus [9]) | remaining at 20 µM [10] [%] | remaining at 20 µM [11] [%] | remaining at 20 µM [12] [%] | Concentration to double activated clotting time (Rattus norvegicus [13]) [µM] | APTT (Homo sapiens) [µM] | APTT (Rattus norvegicus [14]) [µM] | remaining at 20 µM [15] [%]
10 | 0.005 | 1420 | 1300 | CS(=O)(=O)N[C@@H](C(=O)N1CCC[C@H]1C(=O)NCc1ccc(C(=N)N)s1)C(c1ccccc1)c1ccccc1.N=C(N)c1ccccc1 |  |  |  |  |  |  |  |  |  |  |  |  |  | 
11 | 0.01 |  |  | N=C(N)c1ccc(CNC(=O)[C@@H]2CCCN2C(=O)[C@H](NCCC(=O)O)C(c2ccccc2)c2ccccc2)s1 |  |  |  |  |  |  |  |  |  |  |  |  |  | 
12 | 0.01 | 1480 | 1100 | N=C(N)c1ccc(CNC(=O)[C@@H]2CCCN2C(=O)[C@H](NS(N)(=O)=O)C(c2ccccc2)c2ccccc2)c(F)c1 |  |  |  |  |  |  |  |  |  |  |  |  |  | 
13 | 0.008 | 3430 | 2400 | N=C(N)c1ccc(CNC(=O)[C@@H]2CCCN2C(=O)[C@H](NS(N)(=O)=O)C(c2ccccc2)c2ccccc2)cc1F |  |  |  |  |  |  |  |  |  |  |  |  |  | 
14 | 1.4 | 18600 | 7100 | COC(=O)N[C@@H](C(=O)N1CCC[C@H]1C(=O)NCc1coc(C(=N)N)c1)C(c1ccccc1)c1ccccc1 |  |  |  |  |  |  |  |  |  |  |  |  |  | 
15 |  | 4380 | 2800 | CS(=O)(=O)N[C@@H](C(=O)N1CCC[C@H]1C(=O)NCc1ccc(C(=N)N)cc1)C(c1ccccc1)c1ccccc1 |  |  |  |  |  |  |  |  |  |  |  |  |  | 
16 | 0.013 | 2000 | 1300 | N=C(N)c1ccc(CNC(=O)[C@@H]2CCCN2C(=O)[C@H](NCC(=O)O)C(c2ccccc2)c2ccccc2)cc1 |  |  |  |  |  |  |  | 97 | 80 | 87 |  |  |  | 95
17 | 0.16 |  | 500 | N=C(N)c1cc(CNC(=O)[C@@H]2CCCN2C(=O)[C@H](NS(N)(=O)=O)C(c2ccccc2)c2ccccc2)cs1 |  |  |  |  |  |  |  |  |  |  |  |  |  | 
18 | 0.17 |  | 4600 | COC(=O)N[C@@H](C(=O)N1CCC[C@H]1C(=O)NCc1cc(C(=N)N)cs1)C(c1ccccc1)c1ccccc1 |  |  |  |  |  |  |  |  |  |  |  |  |  | 
19 | 0.02 |  | 2000 | N=C(N)c1csc(CNC(=O)[C@@H]2CCCN2C(=O)[C@H](NS(N)(=O)=O)C(c2ccccc2)c2ccccc2)c1 |  |  |  |  |  |  |  |  |  |  |  |  |  | 
20 |  | 4100 | 1600 | N=C(N)c1ccc(CNC(=O)[C@@H]2CCCN2C(=O)[C@H](NS(N)(=O)=O)C(c2ccccc2)c2ccccc2)cn1 |  |  |  |  |  |  |  |  |  |  |  |  |  | 
